# In ChEMBL document CHEMBL1649147, “Antistaphylococcal activity of dihydrophthalazine antifolates, a family of novel antibacterial drugs” (2009):
# Tests used:
# [1] = tested on: Staphylococcus epidermidis; test: Antibacterial activity against coagulase-negative Staphylococcus epidermidis 051 by agar dilution method; type: functional
# Summary of the method: (§1)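 MICs by agar dilution on Mueller-Hinton agar following CLSI guidelines. S. aureus ATCC 29213 and E. faecalis ATCC 29212 were run as quality controls with each set, and test-strain MICs were kept only if control MICs fell within acceptable ranges.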
# Staphylococcus aureus [2] = test: Antibacterial activity against Tmp-susceptible coagulase-negative Staphylococcus aureus by agar dilution method; type: functional; summary of the method: as §1
# Staphylococcus aureus [3] = test: Antibacterial activity against methicillin-susceptible Staphylococcus aureus 505 by broth macrodilution method; type: functional
# [4] = tested on: Staphylococcus epidermidis; test: Antibacterial activity against coagulase-negative Staphylococcus epidermidis 051 after 10 passages in MBH without antibiotic by agar dilution method; type: functional
# Summary of the method: (§2)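 After drug-selective serial passage, selected clones were passaged 10 times in antibiotic-free MHB. MICs were then redetermined, and the change is expressed as log2 dilution steps.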
# Staphylococcus aureus [5] = test: Antibacterial activity against methicillin-resistant Staphylococcus aureus by agar dilution method; type: functional
# Summary of the method: (§3)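 Agar dilution on Mueller-Hinton agar per CLSI guidelines. S. aureus ATCC 29213 and E. faecalis ATCC 29212 were run with each set, and test MICs were accepted only when the control strains fell within acceptable ranges.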
# Staphylococcus aureus [6] = test: Antibacterial activity against vancomycin-resistant Staphylococcus aureus VRS1 assessed as change in MIC by agar dilution method after serial passages in the absence of antibiotic relative to control; type: functional
# Summary of the method: (§4)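 Clones from the end of drug passage were transferred 10 times in MHB without antibiotic, then retested by agar dilution. MIC change is expressed as log2 dilution steps.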
# Staphylococcus aureus [7] = test: Antibacterial activity against Staphylococcus aureus ATCC 29213 assessed as change in MIC by agar odilution method after serial passages in presence of antibiotic relative to control; type: functional, ATCC29213
# Summary of the method: (§5)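 Serial passage under drug. Inoculum was ~1 × 10^6 CFU/ml from overnight MHA growth, in 1 ml MHB at 35°C for 24 h. Drug ranged from 4 log2 steps above to 3 log2 steps below the MIC. […] MIC change is given as log2 steps.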
# Staphylococcus aureus [8] = test: Antibacterial activity against methicillin-susceptible Staphylococcus aureus ATCC 29213 after 50 passages by agar dilution method; type: functional; settings: ATCC29213
# Summary of the method: (§6)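 Daily serial passage for up to 50 days at 35°C for 24 h in 1 ml MHB. […] Each transfer used 10 µl from the tube nearest the MIC (1–2 dilutions below) with the same turbidity as the drug-free control. […] MICs were measured by agar dilution, with changes given as log2 steps.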
# [9] = tested on: Staphylococcus epidermidis; test: Antibacterial activity against methicillin-resistant coagulase-negative Staphylococcus epidermidis 074 by broth macrodilution method; type: functional
# Staphylococcus aureus [10] = test: Antibacterial activity against vancomycin-resistant Staphylococcus aureus VRS1 assessed as change in MIC by agar dilution method after serial passages in presence of antibiotic relative to control; type: functional; summary of the method: as §6
# Staphylococcus aureus [11] = test: Antibacterial activity against vancomycin-resistant Staphylococcus aureus VRS1 after 10 passages in MHB without antibiotic by agar dilution method; type: functional; summary of the method: as §4
# Staphylococcus aureus [12] = test: Antibacterial activity against Staphylococcus aureus 145 after 10 passages in MHB without antibiotic by agar dilution method; type: functional; summary of the method: as §2
# [13] = tested on: Staphylococcus epidermidis; test: Antibacterial activity against coagulase-negative Staphylococcus epidermidis 225 after 10 passages in MBH without antibiotic by agar dilution method; type: functional; summary of the method: as §2
# Staphylococcus aureus [14] = test: Antibacterial activity against vancomycin-resistant Staphylococcus aureus VRS1 by broth macrodilution method; type: functional
# Summary of the method: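 Michigan VRSA strain, one of 12 staphylococci later used in time-kill studies. MIC was determined by broth macrodilution and reported in μg/ml.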
# [15] = tested on: Staphylococcus epidermidis; test: Antibacterial activity against coagulase-negative Staphylococcus epidermidis 051 assessed as change in MIC by agar dilution method after serial passages in the absence of antibiotic relative to control; type: functional; summary of the method: as §2
# [16] = tested on: Staphylococcus epidermidis; test: Antibacterial activity against methicillin-resistant, vancomycin-intermediate coagulase-negative Staphylococcus epidermidis 225 by agar dilution method; type: functional; summary of the method: as §3
# [17] = tested on: Staphylococcus epidermidis; test: Antibacterial activity against coagulase-negative Staphylococcus epidermidis 057 by agar dilution method; type: functional
# Summary of the method: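 Agar dilution MIC determined on Mueller-Hinton agar following CLSI guidelines. S. aureus ATCC 29213 and Enterococcus faecalis ATCC 29212 were run as quality controls with each set, and test MICs were accepted only when the control MICs fell within acceptable ranges. Test organism was a coagulase-negative S. epidermidis strain.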
# Staphylococcus aureus [18] = test: Antibacterial activity against methicillin-susceptible Staphylococcus aureus by agar dilution method; type: functional; summary of the method: as §3
# [19] = tested on: Staphylococcus epidermidis; test: Antibacterial activity against coagulase-negative Staphylococcus epidermidis 345 assessed as change in MIC by agar dilution method after serial passages in presence of antibiotic relative to control; type: functional; summary of the method: as §5
# Staphylococcus aureus [20] = test: Antibacterial activity against methicillin-resistant Staphylococcus aureus 145 by broth macrodilution method; type: functional
# Staphylococcus aureus [21] = test: Antibacterial activity against Tmp-resistant Staphylococcus aureus by agar dilution method; type: functional; summary of the method: as §1
# Staphylococcus aureus [22] = test: Antibacterial activity against Staphylococcus aureus 145 assessed as change in MIC by agar dilution method after serial passages in the absence of antibiotic relative to control; type: functional; summary of the method: as §2
# [23] = tested on: Staphylococcus epidermidis; test: Antibacterial activity against coagulase-negative Staphylococcus epidermidis 345 after 10 passages in MBH without antibiotic by agar dilution method; type: functional; summary of the method: as §2
# Staphylococcus aureus [24] = test: Antibacterial activity against Tmp-susceptible Staphylococcus aureus by agar dilution method; type: functional; summary of the method: as §1
# [25] = tested on: Staphylococcus epidermidis; test: Antibacterial activity against methicillin-susceptible coagulase-negative Staphylococcus epidermidis 051 by broth macrodilution method; type: functional
# [26] = tested on: coagulase-negative staphylococci; test: Antibacterial activity against Tmp-resistant coagulase-negative staphylococci by agar dilution method
# Staphylococcus aureus [27] = test: Antibacterial activity against Staphylococcus aureus ATCC 43300 assessed as change in MIC by agar dilution method after serial passages in presence of antibiotic relative to control; type: functional; summary of the method: as §5
# Staphylococcus aureus [28] = test: Antibacterial activity against methicillin-resistant Staphylococcus aureus 507 by broth macrodilution method; type: functional
# Staphylococcus aureus [29] = test: Antibacterial activity against methicillin-resistant Staphylococcus aureus ATCC 43300 after 50 passages by agar dilution method; type: functional; settings: ATCC43300; summary of the method: as §5
# [30] = tested on: Staphylococcus epidermidis; test: Antibacterial activity against coagulase-negative Staphylococcus epidermidis 057 after 10 passages in MBH without antibiotic by agar dilution method; type: functional; summary of the method: as §2
# Staphylococcus aureus [31] = test: Antibacterial activity against Staphylococcus aureus 145 assessed as change in MIC by agar dilution method after serial passages in presence of antibiotic relative to control; type: functional; summary of the method: as §5
# [32] = tested on: Staphylococcus epidermidis; test: Antibacterial activity against coagulase-negative Staphylococcus epidermidis 197 assessed as change in MIC by agar dilution method after serial passages in presence of antibiotic relative to control; type: functional; summary of the method: as §5
# Staphylococcus aureus [33] = test: Antibacterial activity against methicillin-susceptible Staphylococcus aureus ATCC 29213 by broth macrodilution method; type: functional; settings: ATCC29213
# [34] = tested on: Staphylococcus epidermidis; test: Antibacterial activity against methicillin-resistant coagulase-negative Staphylococcus epidermidis 345 by broth macrodilution method; type: functional
# [35] = tested on: Staphylococcus epidermidis; test: Antibacterial activity against coagulase-negative Staphylococcus epidermidis 057 assessed as change in MIC by agar dilution method after serial passages in presence of antibiotic relative to control; type: functional; summary of the method: as §5
# [36] = tested on: Staphylococcus epidermidis; test: Antibacterial activity against coagulase-negative Staphylococcus epidermidis 051 assessed as change in MIC by agar dilution method after serial passages in presence of antibiotic relative to control; type: functional; summary of the method: as §5
# Staphylococcus aureus [37] = test: Antibacterial activity against methicillin-susceptible, vancomycin-intermediate Staphylococcus aureus 505 after 50 passages by agar dilution method; type: functional; summary of the method: as §6
compound,measurement,setting,value
COc1cc(Cc2cnc(N)nc2N)cc(/C=C/C(=O)N2N=Cc3ccccc3C2c2cnc(N(C)C)nc2)c1OC (configuration not stated),MIC,[1],0.125 µg/mL
same,MIC,Staphylococcus aureus [2],≤ 0.008 µg/mL
same,MIC,Staphylococcus aureus [3],0.125 µg/mL
same,MIC,[4],4 µg/mL
same,MIC50,Staphylococcus aureus [5],0.03 µg/mL
same,MIC90,Staphylococcus aureus [5],0.125 µg/mL
same,fold change (FC),Staphylococcus aureus [6],0
same,fold change (FC),Staphylococcus aureus [7],3
same,MIC,Staphylococcus aureus [8],0.5 µg/mL
same,MIC,[9],0.06 µg/mL
same,fold change (FC),Staphylococcus aureus [10],10
same,MIC,Staphylococcus aureus [11],> 128 µg/mL
same,MIC,Staphylococcus aureus [12],> 128 µg/mL
same,MIC,[13],2 µg/mL
same,MIC,Staphylococcus aureus [14],0.5 µg/mL
same,fold change (FC),[15],-6
same,MIC,[16],0.25 µg/mL
same,MIC,[17],8 µg/mL
same,MIC50,Staphylococcus aureus [18],0.03 µg/mL
same,MIC90,Staphylococcus aureus [18],0.25 µg/mL
same,fold change (FC),[19],12
same,MIC,Staphylococcus aureus [20],0.25 µg/mL
same,MIC50,Staphylococcus aureus [21],0.25 µg/mL
same,MIC90,Staphylococcus aureus [21],0.5 µg/mL
same,fold change (FC),Staphylococcus aureus [22],0
same,MIC,[23],2 µg/mL
same,MIC50,Staphylococcus aureus [24],0.03 µg/mL
same,MIC90,Staphylococcus aureus [24],0.03 µg/mL
same,MIC,[25],0.125 µg/mL
same,MIC50,[26],0.125 µg/mL
same,MIC90,[26],0.5 µg/mL
same,fold change (FC),Staphylococcus aureus [27],5
same,MIC,Staphylococcus aureus [28],0.125 µg/mL
same,MIC,Staphylococcus aureus [29],1 µg/mL
same,MIC,[30],128 µg/mL
same,fold change (FC),Staphylococcus aureus [31],10
same,fold change (FC),[32],1
same,MIC,Staphylococcus aureus [33],0.06 µg/mL
same,MIC,[34],0.06 µg/mL
same,fold change (FC),[35],5
same,fold change (FC),[36],11
same,MIC,Staphylococcus aureus [37],8 µg/mL
